Experimental data: ChEMBL document CHEMBL1154599 (J Med Chem, 2009)
Calls of active or inactive are those of the source. No cut-off for these calls is given here.

Legend:
[1] = molecular target: T1, Amine oxidase [flavin-containing] B (Rattus norvegicus, UniProt P19643); experiment: Inhibition of MAO-B from Wistar rat brain by radioenzymatic assay
T1 sequence (P19643 whole entry): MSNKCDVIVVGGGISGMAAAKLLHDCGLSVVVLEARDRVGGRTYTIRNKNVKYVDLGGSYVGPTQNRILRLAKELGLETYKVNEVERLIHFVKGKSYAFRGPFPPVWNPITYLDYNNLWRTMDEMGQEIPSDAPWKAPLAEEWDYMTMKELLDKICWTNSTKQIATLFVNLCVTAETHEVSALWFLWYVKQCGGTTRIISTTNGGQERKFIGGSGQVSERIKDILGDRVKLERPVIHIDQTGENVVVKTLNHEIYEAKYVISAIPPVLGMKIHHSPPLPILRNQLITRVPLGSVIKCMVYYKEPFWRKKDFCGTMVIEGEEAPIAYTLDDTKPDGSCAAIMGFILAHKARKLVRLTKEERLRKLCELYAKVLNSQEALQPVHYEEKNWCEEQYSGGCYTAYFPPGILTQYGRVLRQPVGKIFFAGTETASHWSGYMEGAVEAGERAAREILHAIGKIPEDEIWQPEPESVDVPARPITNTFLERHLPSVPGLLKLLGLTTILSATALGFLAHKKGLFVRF
How it was run: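 Crude mitochondrial fraction from male Wistar rat brain (150-175 g), 500 μg protein in 0.1 M phosphate pH 7.40. Preincubated 30 min at 37 °C with compound. Substrate then added: [14C]5-HT 5 μM for 30 min (MAO-A) or [14C]PEA 0.5 μM for 10 min (MAO-B), 37 °C. Stopped with acid, deaminated metabolites extracted into ether or toluene, counted by scintillation.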

[2] = species: Rattus norvegicus; experiment: Selectivity index, ratio of IC50 for rat MAO-A to IC50 for rat MAO-B
How it was run: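 Ratio of IC50 values from rat brain mitochondrial radioenzymatic assays: MAO-A with [14C]5-HT 5 μM, 30 min, and MAO-B with [14C]PEA 0.5 μM, 10 min. Both after 30 min preincubation with compound at 37 °C.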

[3] = Octanol-water partition coefficient, log P by potentiometric titration; assay type: physicochemical
[4] = Aqueous solubility at pH 7.4 by turbidimetric method; assay type: physicochemical; details: aqueous solution
How it was run: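 DMSO stock of compound added in 2 μL portions, about 10 additions, to 50 mM Tris-HCl pH 7.4 or 50 mM acetate pH 3.0 at room temperature, final DMSO below 5%. Precipitation read as light-scattering absorbance rise at 600-820 nm. Solubility limit taken from a bilinear fit of absorbance against DMSO volume. Three independent assays, mean ± SEM.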

[5] = Permeability across PAMPA membrane assessed as permeability coefficient at 2.5 mM by HDM-PAMPA assay; assay type: ADME; details: 2500 µM
How it was run: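 Hexadecane artificial membrane (0.75 μL per well, applied as 5% v/v in hexane, hexane evaporated) on polycarbonate filters; donor and acceptor in 0.1 M phosphate buffer pH 6.8 with 5% DMSO (iso-pH); 5 h at room temperature, shaking at 75 rpm; quadruplicate. Donor and acceptor concentrations read by UV at λmax. Retention, CA(t)/CD(0) and Pe calculated by the stated equations, τLAG neglected; membrane integrity checked by electrical resistance.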

[6] = test system: Mus musculus; experiment: Ex vivo inhibition of MAO-A in C57Bl mouse brain at 3 mg/kg, po or 3 mg/kg, ip after 1 hr by radioenzymatic assay; assay type: functional, organism-based
How it was run: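 C57Bl mice (n = 6 per group) dosed orally or intraperitoneally at 3 mg/kg and killed 1 h later. Brains homogenized in 0.1 M phosphate pH 7.40. MAO-A ([14C]5-HT) and MAO-B ([14C]PEA) activities measured by radioenzymatic assay. Mean ± SEM, ANOVA with Dunnett's test.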

[7] = test system: Mus musculus; experiment: Ex vivo inhibition of MAO-B in C57Bl mouse brain at 0.5 mg/kg, po after 30 mins by radioenzymatic assay; assay type: functional; set-up: scale not given: the % may be the effect or the level left
How it was run: (§1)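 C57Bl mice (n = 6 per group) given 0.5 mg/kg orally and killed at 0.5, 1, 2, 4, 8 or 16 h. Brain homogenates in 0.1 M phosphate pH 7.40 assayed radioenzymatically for MAO-B with [14C]PEA. Mean ± SEM, ANOVA with Dunnett's test.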

[8] = test system: Mus musculus; experiment: Ex vivo inhibition of MAO-B in C57Bl mouse brain at 0.5 mg/kg, po after 1 hr by radioenzymatic assay; assay type: functional; set-up: scale not given: the % may be the effect or the level left; how it was run: as §1
[9] = test system: Mus musculus; experiment: Ex vivo inhibition of MAO-B in C57Bl mouse brain at 0.5 mg/kg, po after 2 hrs by radioenzymatic assay; assay type: functional; set-up: scale not given: the % may be the effect or the level left; how it was run: as §1
[10] = species: Mus musculus; experiment: Ex vivo inhibition of MAO-B in C57Bl mouse brain after 1 hr by radioenzymatic assay; assay type: functional
[11] = molecular target: Cytochrome P450 2C9 (Homo sapiens, UniProt P11712); experiment: Inhibition of human recombinant CYP2C9; assay type: ADME
Cytochrome P450 2C9, sequence (P11712 whole entry, canonical isoform): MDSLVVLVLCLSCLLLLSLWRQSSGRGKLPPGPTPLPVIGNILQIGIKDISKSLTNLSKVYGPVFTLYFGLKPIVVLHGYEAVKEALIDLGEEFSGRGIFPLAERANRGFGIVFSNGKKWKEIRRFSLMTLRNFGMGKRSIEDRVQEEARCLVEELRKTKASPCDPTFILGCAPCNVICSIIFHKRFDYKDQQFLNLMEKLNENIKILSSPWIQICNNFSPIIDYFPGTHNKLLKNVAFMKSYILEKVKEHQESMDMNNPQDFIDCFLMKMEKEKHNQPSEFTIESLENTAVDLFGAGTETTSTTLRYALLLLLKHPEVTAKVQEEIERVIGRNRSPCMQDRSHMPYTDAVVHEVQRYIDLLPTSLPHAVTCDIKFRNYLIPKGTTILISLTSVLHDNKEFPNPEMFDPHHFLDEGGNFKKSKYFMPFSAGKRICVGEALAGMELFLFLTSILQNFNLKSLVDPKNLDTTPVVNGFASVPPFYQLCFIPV
How it was run: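 Recombinant human CYP supersomes were incubated at 37 C in incubation/NADPH regenerating buffer with isoform-specific substrates that turn fluorescent on metabolism. The substrate was 3-cyano-7-ethoxycoumarin for CYP1A2 and 7-methoxy-4-trifluoromethylcoumarin for CYP2C9. Fluorescence was read at the appropriate excitation/emission wavelengths, with a literature inhibitor as positive control in each assay.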

[12] = molecular target: Cytochrome P450 2E1 (Homo sapiens, UniProt P05181); experiment: Inhibition of human recombinant CYP2E1; assay type: ADME
Cytochrome P450 2E1, sequence (P05181 whole entry, canonical isoform): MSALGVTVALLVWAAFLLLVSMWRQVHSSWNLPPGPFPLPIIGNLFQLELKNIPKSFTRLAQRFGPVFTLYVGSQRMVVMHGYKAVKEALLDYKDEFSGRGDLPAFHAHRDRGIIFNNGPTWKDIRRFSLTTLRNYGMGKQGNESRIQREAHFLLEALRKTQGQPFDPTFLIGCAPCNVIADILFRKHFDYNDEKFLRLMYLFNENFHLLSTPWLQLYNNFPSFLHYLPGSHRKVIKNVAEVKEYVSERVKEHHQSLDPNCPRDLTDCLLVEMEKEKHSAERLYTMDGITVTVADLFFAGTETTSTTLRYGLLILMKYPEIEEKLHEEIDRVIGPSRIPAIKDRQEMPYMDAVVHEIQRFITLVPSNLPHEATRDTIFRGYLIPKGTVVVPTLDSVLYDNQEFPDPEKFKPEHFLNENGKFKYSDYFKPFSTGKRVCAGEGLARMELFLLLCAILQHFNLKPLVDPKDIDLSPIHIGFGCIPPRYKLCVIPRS
How it was run: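 Human recombinant CYP isoenzymes (supersomes) were incubated at 37 C with the test compound in incubation/NADPH-regenerating buffer plus a fluorogenic substrate. The substrate was 3-[2-(N,N-diethyl-N-methylammonium)ethyl]-7-methoxy-4-methylcoumarin for CYP2D6 and 7-methoxy-4-phenylcoumarin for CYP2E1. Fluorescent product was read at isoform-appropriate wavelengths, with a literature inhibitor as positive control. IC50 came from nonlinear regression of at least seven concentrations, each in duplicate.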

[13] = molecular target: Cytochrome P450 3A4 (Homo sapiens, UniProt P08684); experiment: Inhibition of human recombinant CYP3A4; assay type: ADME
Cytochrome P450 3A4, sequence (P08684 whole entry, canonical isoform): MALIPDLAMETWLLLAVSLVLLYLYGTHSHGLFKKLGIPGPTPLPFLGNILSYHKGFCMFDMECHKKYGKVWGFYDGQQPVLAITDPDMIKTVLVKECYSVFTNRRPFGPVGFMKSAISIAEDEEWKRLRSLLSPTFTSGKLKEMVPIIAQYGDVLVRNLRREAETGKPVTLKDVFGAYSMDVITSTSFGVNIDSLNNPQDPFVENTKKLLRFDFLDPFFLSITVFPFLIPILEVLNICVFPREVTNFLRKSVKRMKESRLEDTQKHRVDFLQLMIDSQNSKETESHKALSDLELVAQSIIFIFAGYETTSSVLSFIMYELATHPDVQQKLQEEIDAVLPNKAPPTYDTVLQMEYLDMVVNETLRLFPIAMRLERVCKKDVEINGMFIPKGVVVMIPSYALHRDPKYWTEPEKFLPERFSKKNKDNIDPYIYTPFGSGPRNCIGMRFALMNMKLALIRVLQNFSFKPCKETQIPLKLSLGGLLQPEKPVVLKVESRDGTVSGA
How it was run: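 Human recombinant CYP supersomes incubated at 37 °C with compound in NADPH-regenerating buffer, with fluorogenic substrates: 3-cyano-7-ethoxycoumarin for CYP2C19, […] for CYP3A4. Fluorescence read on a plate reader. Known isoform inhibitors run as positive controls in every assay.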

[14] = test system: SH-SY5Y; experiment: Cytotoxicity against human SH-SY5Y cells assessed as cellular damage up to 10 uM after 24 hrs by MTS assay; assay type: functional, cell-based
How it was run: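 Human neuroblastoma SH-SY5Y cells kept in DMEM with 10% heat-inactivated FBS. Seeded at 6.25 × 10^4/cm2 and grown 72 h to subconfluence. Switched to serum-free neurobasal medium 30 min before compound, then 24 h at 37 °C with 1, 3, 10, 30 or 100 μM compound. Viability read by colorimetric MTS assay.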

[15] = molecular target: Amine oxidase [flavin-containing] B (Homo sapiens) (UniProt P27338); experiment: Inhibition of MAO-B in human platelet rich plasma by radioenzymatic assay
Amine oxidase [flavin-containing] B (Homo sapiens), sequence (P27338 whole entry, looked up): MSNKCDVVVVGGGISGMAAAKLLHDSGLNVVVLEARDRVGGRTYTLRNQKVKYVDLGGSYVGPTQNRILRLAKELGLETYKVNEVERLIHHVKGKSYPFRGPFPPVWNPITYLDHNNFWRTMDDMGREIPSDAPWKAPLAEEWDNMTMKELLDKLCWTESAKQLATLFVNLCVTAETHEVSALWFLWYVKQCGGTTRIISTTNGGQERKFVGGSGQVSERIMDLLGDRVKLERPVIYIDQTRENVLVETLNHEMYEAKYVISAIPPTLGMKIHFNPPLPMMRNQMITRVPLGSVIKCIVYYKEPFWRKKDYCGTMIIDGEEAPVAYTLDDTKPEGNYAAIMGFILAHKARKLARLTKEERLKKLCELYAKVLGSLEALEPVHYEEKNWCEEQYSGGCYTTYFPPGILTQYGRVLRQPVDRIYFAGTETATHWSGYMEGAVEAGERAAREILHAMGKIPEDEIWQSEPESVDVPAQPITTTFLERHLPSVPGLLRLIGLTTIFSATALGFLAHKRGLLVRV

CNCc1cc(=O)oc2cc(OCc3cccc(Cl)c3)ccc12.CS(=O)(=O)O
IC50 [1]: 13 nM | Ratio IC50 [2]: 457 | logP [3]: 2.49 | solubility kinetic [4]: 52 µg/mL | log Pe [5]: -3.48 cm/s | Activity [6]: inactive | Activity [7]: 84% | Activity [8]: 86% | Activity [9]: 90% | ED50 [10]: 0.24 mg/kg | IC50 [11]: > 5000 nM | IC50 [12]: > 5000 nM | IC50 [13]: > 5000 nM | Activity [14]: inactive | IC50 [15]: 3 nM
